Fewer inactive variants are shown than the library holds.
B1: tRNA (parent)
chain: GUUCCGUUGGCGUAAUGGUAACGCGUCUCCCUCCUAAGGAGAAGACUGCGGGUUCGAGUCCCGUACGGAACG

Variants of: B1
Experiment: yeast fitness relative to wild type (ratio to wild type); higher = fitter; tRNA-Arg(CCU), competitive growth, 37 C, YPD
How it was run: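 A pool of Saccharomyces cerevisiae strains, each with a tRNA-Arg(CCU) gene variant at the native genomic locus, was competed in YPD at 37°C for 24 hours across six parallel replicates. The variants had been chemically synthesised at a 3% per-site mutation rate over 69 sites, and gene amplicons before and after competition were read by 100-nucleotide paired-end sequencing. Darwinian fitness relative to wild type rested on changes in genotype frequencies. Genotypes required ≥ 100 starting reads, and estimates < 0.5 were set to 0.5.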

Variant	yeast fitness
GUUCCGUUGGCGUAAUGGUAACGCGUCUCCCCCCUAAGGACAAGACUGCGGGUUCGAUUCCCGUACGGAACG	0.533
GUUCCGUUGGCGUAAUGGUAACGCGUCUCCCCCCUAAGGAGAAGAUUGCGCGUUCGAGUCCUGUACGGAACG	≤ 0.5
GUUCCGUUGGCGUAAUGGUAACGCGUCUCCCCCCUAAGGAGAAGACUGCGGGUUUGCGUCCCGUACAGAACG	0.638
GUUCCGUUGGCGUAAUGGUAACGCGUCUCCCCCAUAAGGAGAAGACUGCGGGUUCGAGUCCCGUACGGAACG	0.729
GUUCCGUUGGCGUAAUGGUAACGCGUCUCCCCCCUAAGGAGAAGACUGCGGGUUUGAGUCCCGUACAGAACG	≤ 0.5
GUUCCGUUGGCGUAAUGGUAACGCGUCUCCCCCCUAAGGAGAAGACUGCGGGUUCGAGUCCCGUACAGAACG	0.855
GUUCCGUUGGCGUAAUGGUAACGCGUCUCCCCCCUAAGGAGAAGACUGCGGGUUCGAGUCCCGUACUGAACG	0.861
GUUCCGUUGGCGUAAUGGUAACGCGUCUCCCCCCUAAGGAGAAGACUGUGGGUUCGAGUCCCGUACGGAACG	0.971
GUUCCGUUGGCGUAAUGGUAACGCGUCUCCCCCCUAAGGAGAAGACUGCGGGUUUGGGUCCCGUACGGAACG	0.555
GUUCCGUUGGCGUAAUGGUAACGCGUCUCCCCCCUAAGGAGAAGACUGCGGGUUCGAGUCCCGUCCGGAACG	1.03
GUUCCGUUGGCGUAAUGGUAACGCGUCUCCCCCCUAAGGAGAAGACUGCGGGUUCGAGUCCCGUGCGGAACG	0.936
GUUCCGUUGGCGUAAUGGUAACGCGUCUCCCCCCUAAGGAGAAGACUGCGGGUUCGAGUCCCGUUCGGAACG	0.957
GUUCCGUUGGCGUAAUGGUAACGCGUCUCCCCCCUAAGCAGAAGACUGCGGGUUCGAGUCUCGUACGGAACG	≤ 0.5
GUUCCGUUGGCGUAAUGGUAACGCGUCUCCCCCCUAAGGAGAAGUCUGCGGGUUCGAGUCCCGUACGGAACG	0.942
GUUCCGUUGGCGUAAUGGUAACGCGUCUCCCCCCUAAGGAGAAGGCUGCGGGUUCGAGUCCCGUACGGAACG	0.91
GUUCCGUUGGCGUAAUGGUAACGCGUCUCCCCCCUAAGGAGAAGCCUGCGGGUUCGAGUCCCGUACGGAACG	0.864
GUUCCGUUGGCGUAAUGGUAACGCGUCUCCCCCCUAAGGAGAAGACUGCGGGUUCGAGUCCCGUACGGUACG	0.926
GUUCCGUUGGCGUAAUGGUAACGCGUCUCCCCCCUAAGGAGAAGACUGCGGGUUCGAGUCCCGUACGGGACG	0.882
GUUCCGUUGGCGUAAUGGUAACGCGUCUCCCCCCUAAGGAGAAGACUGCGGGUUCGAGUCUCGUACGGAACG	0.987
GUUCCGUUGGCGUAAUGGUAACGCGUCUCCCCCCUAAGGAGAAGACUGCGGGUUCGAGUCGCGUACGGAACG	0.702
GUUCCGUUGGCGUAAUGGUAACGCGUCUCCCCCGUAAGGACAAGACUGCGGGUUCGAGUCCCGUACGGAACG	≤ 0.5
GUUCCGUUGGCGUAAUGGUAACGCGUCUCCCCCCUAAGGAGAAGAGUGCGGGUUCGAGUCGCGUACGGAACG	0.587
GUUCCGUUGGCGUAAUGGUAACGCGUCUCCCCCCUAAGGAGAAGAGUGCGGGUUCGUGUCCCGUACGGAACG	0.673
GUUCCGUUGGCGUAAUGGUAACGCGUCUCCCCCAUAAGGCGAAGACUGCGGGUCCGAGUCCCGUAUGGAACG	0.534
GUUCCGUUGGCGUAAUGGUAACGCGUCUCCCCCAUAAGGAGAAGACUGCGGGUUCGAGUCCAGUACGGAACG	0.591

Variant	yeast fitness
GUUCCGUUGGCGUAAUGGUAACGCGUCUCCCCCCUAAGGAGAAAACUGCGGGUUCGAGUCGCGUACGGAACG	≤ 0.5
GUUCCGUUGGCGUAAUGGUAACGCGUCUCCCCCCUAAGGAGAAGACUGCGGGUUCGAGUCCUGUACGGCACG	1.15
GUUCCGUUGGCGUAAUGGUAACGCGUCUCCCCCCUAAGGAGAAGACUGCGGGUUCGAGUUCCGUACGGAACG	0.642
GUUCCGUUGGCGUAAUGGUAACGCGUCUCCCCCCUAAGGAGAAGACUGCGGGUUCGAGUACCGUACGGAACG	0.645
GUUCCGUUGGCGUAAUGGUAACGCGUCUCCCCCCUAAGGAGAAGACUGCGGGUUGGAGUCCCGUACGGAACG	0.629
GUUCCGUUGGCGUAAUGGUAACGCGUCUCCCCCCUAAGCAGAAGACUGCGGGUUUGAGUCCCGUACGGAACG	≤ 0.5
GUUCCGUUGGCGUAAUGGUAACGCGUCUCCCCCCUAAGGACAAGACUGCAGGUUCGAGUCGCGUACGGAACG	0.565
GUUCCGUUGGCGUAAUGGUAACGCGUCUCCCCCCUAAGGAGAAGACUGCGGGUUCGAGUCCUGUACGGAACG	1.02
GUUCCGUUGGCGUAAUGGUAACGCGUCUCCCCCCUAAGGAGAAGACUGCGGGUUCGAGUCCGGUACGGAACG	0.796
GUUCCGUUGGCGUAAUGGUAACGCGUCUCCCCCCUAAGGAGAAGACUGCGGGUUCGAGUCCAGUACGGAACG	0.727
GUUCCGUUGGCGUAAUGGUAACGCGUCUCCCCCCUAAGGAGAAGACUGCGGGUUCGAGUGCGGUACGGAACG	≤ 0.5
GUUCCGUUGGCGUAAUGGUAACGCGUCUCCCCCCUAAGGAGAAGACUGCGGGUUCGUGUCCCGUACGGACCG	≤ 0.5
GUUCCGUUGGCGUAAUGGUAACGCGUCUCCCCCCUAAGGAGAAGACUGCGGGUUCGAGUCCUGUAGGGAACG	≤ 0.5
GUUCCGUUGGCGUAAUGGUAACGCGUCUCCCCCAUAUGGAGAAGAUUGCGGGUUCGAGUCCCGUACGGAACG	≤ 0.5
GUUCCGUUGGCGUAAUGGUAACGCGUCUCCCCCCUAAGGAGAAGACUGCGGGUUUGAGUCCCGUACGGUACG	0.55
GUUCCGUUGGCGUAAUGGUAACGCGUCUCCCCUCUAAGGAGAAGACUGCGGGUUCGAGUCCCGUACGGAGCG	0.681
GUUCCGUUGGCGUAAUGGUAACGCGUCUCCCCCCUAAGGAGAAGACUGCGGGUUCGAGUCCCGUAGGGAUCG	0.811
GUUCCGUUGGCGUAAUGGUAACGCGUCUCCCCCCUAAGGAGAAGACUGCGGGUUCGAGUGCCGUACGGUACG	≤ 0.5
GUUCCGUUGGCGUAAUGGUAACGCGUCUCCCCCUCAAGGAGAAGGCUGCGGGUACGAGUCCCGUACGGAACG	≤ 0.5
GUUCCGUUGGCGUAAUGGUAACGCGUCUCCCCCCUAACGACAAGACUGCGGGUUCGAGUCCCGUGCGGAACG	≤ 0.5
GUUCCGUUGGCGUAAUGGUAACGCGUCUCCCCCCUAAGGAGAAGACUGCGCGUUCGAGUCUCGUACGGAACG	≤ 0.5
GUUCCGUUGGCGUAAUGGUAACGCGUCUCCCCCCUAAGGAGAAGAGUGCGGGUUCGAGUCCCGUGCGGAACG	0.917
GUUCCGUUGGCGUAAUGGUAACGCGUCUCCCCCCUAAGCAGAAGACUGCGGGUUCGAGUCCCGUACCGAACG	≤ 0.5
GUUCCGUUGGCGUAAUGGUAACGCGUCUCCCCCCUAAGGAGAAGACUGCAGGUUCGAGUCCCGUACGGAACG	1.02
GUUCCGUUGGCGUAAUGGUAACGCGUCUCCCCCCUAAGGAGAAGUCUGGGGGUUGGAGUCCCGUACCGAACG	≤ 0.5

Variant	yeast fitness
GUUCCGUUGGCGUAAUGGUAACGCGUCUCCCCCCUAAGGAGAAGACUGCGGGUUCGAGUCUCGUACGAAACG	0.586
GUUCCGUUGGCGUAAUGGUAACGCGUCUCCCCCCUAAGGAGAAGACUGCGGGUUCGAGUCCCGUUCGUAACG	0.622
GUUCCGUUGGCGUAAUGGUAACGCGUCUCCCCCCUAAGGAGAAGACUGCGGGUUCGAGUGCCGUUCGGAACG	≤ 0.5
GUUCCGUUGGCGUAAUGGUAACGCGUCUCCCCCCUAAGAUGAAGACUGCGGGUUCGAGUCCCCUACGGAACG	≤ 0.5
GUUCCGUUGGCGUAAUGGUAACGCGUCUCCCCCCUAAGGAGAAGACUGCGGCUUCGAGUCCCGUACAGCACG	≤ 0.5
GUUCCGUUGGCGUAAUGGUAACGCGUCUCCCCCCUAAGGAGAAGACUGCGGGUUCGAGUCCCGUACGCAACG	0.808
GUUCCGUUGGCGUAAUGGUAACGCGUCUCCCCGCUAGGGAGAAGACUGCGGAUUUGAGUCCCGUUCGGAACG	0.555
GUUCCGUUGGCGUAAUGGUAACGCGUCUCCCCCCUAACGAGAAGACUGCGGGUUCGAGUCCCGUACGGAACG	0.742
GUUCCGUUGGCGUAAUGGUAACGCGUCUCCCCCUUAAGGAGAAGUCUGCGGGUUCGAGUCCCGUACGGAUCG	0.826
GUUCCGUUGGCGUAAUGGUAACGCGUCUCCCCCCUAAGGAGAAGAGUGCGGGUUCGAGUCCCGUACGGAACG	0.865
GUUCCGUUGGCGUAAUGGUAACGCGUCUCCCCCCUAAGGAGAAGACUGCGGGUUCGAGUCCCGUACGGAGCG	0.942
GUUCCGUUGGCGUAAUGGUAACGCGUCUCCCCCCUAAGGAGAAAACUGCGGGUUCGAGUCCCGUACGGUACG	1.05
GUUCCGUUGGCGUAAUGGUAACGCGUCUCCCCUCUAAGGAGUAGACUGCGGGUUCGAGUCCCGUACGGAACG	0.66
GUUCCGUUGGCGUAAUGGUAACGCGUCUCCCCCCUAAGGAGAAGACUGUGGGUUCGCGUCCCGUACGGAACG	0.654
GUUCCGUUGGCGUAAUGGUAACGCGUCUCCCCCCUAAGGAGAAGACUGCGGGUUCGCGUCCCGUACGGAACG	0.659
GUUCCGUUGGCGUAAUGGUAACGCGUCUCCCCCCUAAGGAGAAGACUGCGGGUUCGUGUCCCGUACGGAACG	0.813
GUUCCGUUGGCGUAAUGGUAACGCGUCUCCCCCCUAAGGAGAAGAGUGCGGGUUCCAGUCCCGUACGGAACG	≤ 0.5
GUUCCGUUGGCGUAAUGGUAACGCGUCUCCCCCCUAAGGAGAAGACUGCGGGUUCGAGUCCCGUACUGCACG	≤ 0.5
GUUCCGUUGGCGUAAUGGUAACGCGUCUCCCCCCUAAGGAGAAGACUGCGGGUUCGAGUGCCGUAUGGAUCG	≤ 0.5
GUUCCGUUGGCGUAAUGGUAACGCGUCUCCCCCCUAAGGAGAAGACUGCGGGUUCGAGUCCCAUACGGAACG	0.832
GUUCCGUUGGCGUAAUGGUAACGCGUCUCCCCCCUAAGGAGAAGACUGCGGGUUCGAGUCCCGUAUGCAACG	0.554
GUUCCGUUGGCGUAAUGGUAACGCGUCUCCCCCCUAAGGAGAAAACUGCGGGUUCGAGUCCCGUACGGAACG	1.03
GUUCCGUUGGCGUAAUGGUAACGCGUCUCCCCCGUAAGGAGUAGACUGCGGGUUCGAGUCCCGUACGGAACG	≤ 0.5
GUUCCGUUGGCGUAAUGGUAACGCGUCUCCCCCGUAAGGAGCAGACUGCGGGUUCGAGUCCCGUACGGAACG	≤ 0.5
GUUCCGUUGGCGUAAUGGUAACGCGUCUCCCCCCUAAGGAGAAGACUGCGGGUUCGAGUCCCGUAUGGAACG	0.966
